Test [1] relates to CEM-SS. The test can be described thus: Using the XTT assay for cell viability, inhibitory concentration to protect human lymphoblastoid CEM-SS cells from the cytopathic effects of HIV-1 (RF strain) was determined; c - not measurabel. The test is classed as functional, cell-based. In outline:
(§1)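 Values reported as averages of quadruplicate determinations.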
In general terms: Tetrazolium dyes change colour on reduction, which living cells bring about.

The test system of test [2] is CEM-SS. Nature of the test: Using the XTT assay for cell viability, effective concentration to protect human lymphoblastoid CEM-SS cells from the cytopathic effects of HIV-1 (RF strain) was determined; c - not measurabel. Format: functional, cell-based. In outline:
as §1

Test [3] concerns CEM-SS. Nature of the test: Using the XTT assay for cell viability, inhibitory concentration to protect human lymphoblastoid CEM-SS cells from the cytopathic effects of HIV-1 (RF strain) was determined. Format: functional, cell-based. In a few lines:
as §1

Test [4] deals with CEM-SS. Nature of the test: Using the XTT assay for cell viability, effective concentration to protect human lymphoblastoid CEM-SS cells from the cytopathic effects of HIV-1 (RF strain) was determined. The test is classed as functional, cell-based. In outline: as §1
A short description of test [5]: Ratio of inhibitory concentration to that of effective concentration for protection of CEM-SS cells from cytopathic effects of HIV-1 (RF strain). The test is classed as functional. In outline: (§2)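 In vitro therapeutic index taken as IC50 divided by EC50.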
Test [6] relates to CEM-SS. The test can be described thus: Using the XTT assay for cell viability, inhibitory concentration to protect human lymphoblastoid CEM-SS cells from the cytopathic effects of HIV-1 (RF strain) was determined; c - not measurable. Format: functional, cell-based. In a few lines:
as §1

Test [7] has as its system CEM-SS. Nature of the test: Using the XTT assay for cell viability, effective concentration to protect human lymphoblastoid CEM-SS cells from the cytopathic effects of HIV-1 (RF strain) was determined; c - not measurable. Format: functional, cell-based. In a few lines: as §1
The test system of test [8] is CEM-SS. The test can be described thus: Using the XTT assay for cell viability, effective concentration to protect human lymphoblastoid CEM-SS cells from the cytopathic effects of HIV-1 (RF strain) was determined; d - Not independently evaluated; not stable under assay conditions; rapidl y converts to active compound 2 under assay conditions. The test is classed as functional, cell-based.

The test system of test [9] is CEM-SS. The test can be described thus: Using the XTT assay for cell viability, inhibitory concentration to protect human lymphoblastoid CEM-SS cells from the cytopathic effects of HIV-1 (RF strain) was determined; d - Not independently evaluated; not stable under assay conditions; rapid ly converts to active compound 2 under assay conditions. Format: functional, cell-based.

Test [10] has as its system CEM-SS. The test can be described thus: Ratio of inhibitory concentration to that of effective concentration for protection of CEM-SS cells from cytopathic effects of HIV-1 (RF strain); not measurable. The test is classed as functional, cell-based. In a few lines: as §2
(Protection from cytopathic effect is a common read-out in antiviral testing.)

One may read the IC50 as the concentration at which inhibition is half-maximal. The EC50 is the midpoint of the concentration-response curve. High values mean lower potency in that assay, low ones higher potency in that assay. `CCCc1cc(=O)oc2c3c(c4c(c12)OC(C)(C)C=C4)O[C@@H](C)[C@H](C)[C@H]3O` [(-)-CALANOLIDE A]: in the test on CEM-SS [1], the IC50 result was “Not measurable”. Moreover, the EC50 result in the test on CEM-SS [2] was “Not measurable”.
In the test on CEM-SS [3], `CCCc1cc(=O)oc2c3c(c4c(c12)OC(C)(C)CC4)O[C@@H](C)[C@H](C)C3=O` had an IC50 of 7.9 µM. The midpoint of the response in the test with CEM-SS [4], the EC50, lay at 0.37 µM. Also, the TI in test [5] is recorded as 21.
In the same order, the values of `CCCc1cc(=O)oc2c3c(c4c(c12)OC(C)(C)C=C4)O[C@@H](C)[C@H](C)[C@@H]3O` [COSTATOLIDE] are 5.9 µM, 0.2 µM and 31.
As to `CCCc1cc(=O)oc2c3c(c4c(c12)OC(C)(C)CC4)O[C@H](C)C(C)=C3`, the IC50 result in the test with CEM-SS [6] is on record as “Not measurable”. In the test on CEM-SS [7], the EC50 result is recorded as “Not measurable”.
Regarding `CCCc1cc(=O)oc2c3c(c4c(c12)OC(C)(C)CC4)O[C@H](C)[C@@H](C)[C@@H]3O`, the midpoint of inhibition in the test on CEM-SS [3], the IC50, lay at 5.2 µM. In the test with CEM-SS [4], this compound yielded an EC50 of 0.2 µM. In test [5], the TI is 23.
Consider `CCCc1cc(=O)oc2c3c(c4c(c12)OC(C)(C)CC4)O[C@@H](C)[C@H](C)[C@@H]3N`, for which the IC50 in the test on CEM-SS [3] stood at 5.8 µM. This compound registered an EC50 in the test on CEM-SS [4] of 0.6 µM. Besides, the TI in [5] was found to be 10.
Regarding `CCCc1cc(=O)oc2c3c(c4c(c12)OC(C)(C)C=C4)O[C@@H](C)[C@H](C)[C@@H]3F`, in the test with CEM-SS [8], the EC50 result is listed as “Not independently evaluated”. Besides, in the test on CEM-SS [9], the IC50 entry was “Not independently evaluated”.
`CCCc1cc(=O)oc2c3c(c4c(c12)OC(C)(C)C=C4)O[C@@H](C)[C@H](C)[C@@H]3N=[N+]=[N-]`: the midpoint of inhibition in the test on CEM-SS [3], the IC50, lay at 5.9 µM. In the test with CEM-SS [4], this compound displayed an EC50 of 1.6 µM. The TI in test [5] was determined as 4.
As to `CCCc1cc(=O)oc2c3c(c4c(c12)OC(C)(C)C=C4)O[C@H](C)[C@@H](C)C3=O`, half-maximal inhibition in the test on CEM-SS [3] (IC50) required 9.3 µM. This compound gave an EC50 in the test with CEM-SS [4] of 0.15 µM. In test [5], the TI is on record as 62.
In the same order, the values of `CCCc1cc(=O)oc2c3c(c4c(c12)OC(C)(C)CC4)O[C@@H](C)[C@H](C)[C@@H]3O` [7,8-DIHYDROCALANOLIDE B] are 8.2 µM, 0.2 µM and 41.
`CCCc1cc(=O)oc2c3c(c4c(c12)OC(C)(C)C=C4)O[C@@H](C)[C@H](C)[C@@H]3S` had an IC50 in the test on CEM-SS [3] greater than 150 µM. Also, the response in the test with CEM-SS [4] was half-maximal at 8.4 µM (EC50). In the test on CEM-SS [10], the TI result is “Not measurable”.
`CCCc1cc(=O)oc2c3c(c4c(c12)OC(C)(C)C=C4)O[C@H](C)[C@@H](C)[C@@H]3O` [CALANOLIDE A]: in the test with CEM-SS [3], the 50% inhibitory concentration (IC50) is 7.3 µM. Also, the EC50 with CEM-SS [4] worked out at 0.18 µM. For the same compound, in [5], the TI turned out to be 40.
Take `CCCc1cc(=O)oc2c3c(c4c(c12)OC(C)(C)C=C4)O[C@@H](C)[C@H](C)C3=O`: in the test on CEM-SS [3], the IC50 was 8.5 µM. Besides, the EC50 in the test with CEM-SS [4] amounted to 0.4 µM. In test [5], the TI is given as 24.

The values are drawn from ChEMBL document CHEMBL1129388, “Structure-activity modifications of the HIV-1 inhibitors (+)-calanolide A and (-)-calanolide B” (J Med Chem, 1996).
